# M5 antag: CHRM5 antagonism in calcium assay; P08912; CHO-hM5 cells, Fluo-8 calcium fluorescence, ACh EC80; inhibition, % at 3 µM; 0.59% of 360,000 active;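 active means inhibition above a per-plate cutoff, the mean of that plate's test compounds plus 3 SD, cut at about 27% in these data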;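 further: 0% = acetylcholine EC80 with DMSO and 100% = DMSO without agonist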
# Target sequence (P08912 whole entry, looked up): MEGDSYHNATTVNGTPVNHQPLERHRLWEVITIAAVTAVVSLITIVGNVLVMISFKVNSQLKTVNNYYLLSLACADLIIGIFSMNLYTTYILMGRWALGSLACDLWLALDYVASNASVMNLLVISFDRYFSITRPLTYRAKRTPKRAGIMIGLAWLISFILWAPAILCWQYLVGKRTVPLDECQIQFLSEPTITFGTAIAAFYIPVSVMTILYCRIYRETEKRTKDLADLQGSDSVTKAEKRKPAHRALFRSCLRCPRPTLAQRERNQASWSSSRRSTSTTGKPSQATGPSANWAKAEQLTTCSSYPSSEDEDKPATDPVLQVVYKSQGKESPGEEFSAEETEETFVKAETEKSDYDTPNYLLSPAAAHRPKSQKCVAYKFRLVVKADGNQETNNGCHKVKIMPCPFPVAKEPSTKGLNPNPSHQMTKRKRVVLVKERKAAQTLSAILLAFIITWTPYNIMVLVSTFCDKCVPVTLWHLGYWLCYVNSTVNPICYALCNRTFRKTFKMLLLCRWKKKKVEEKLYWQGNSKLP
# CHO-K1 Ca ag: nonselective activator or artifact in parental CHO-K1 cells. 0.48% of 360,000 active. Fluo-8 calcium fluorescence; scaled to maximal ATP response, vehicle zero. activation, % at 3 µM; in the data active means activation above about 15%;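 further: untransfected CHO-K1 host cells lacking M1 receptor as counterscreen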
# M1 PAM parental: counter-screen for M1 PAMs: effect in parental CHO-K1 cells | ATP EC20, Fluo-8 calcium fluorescence; 0% at ATP EC20, 100% at ATP max | activation, % at 3 µM | 0.02% of 360,000 active | AID 602247;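 active means activation above the run cutoff, the mean activation of all test compounds plus 3 SD, cut at about 40% in these data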;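 further: peak over basal fluorescence ratio in a 140 s read after ATP addition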
# M5 ag: agonists of human muscarinic M5 receptor (CHRM5); CHO-K1 hM5 cells, Fluo-8 calcium fluorescence; 0% DMSO wells, 100% maximal acetylcholine response; activation, % at 3 µM; 0.19% of 360,000 active; AID 624037;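 active means activation above the run's mean over test compounds plus 3 SD, cut at about 23% in these data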;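 further: signal is peak over basal fluorescence ratio across the kinetic read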
# M5 PAM: positive allosteric modulators of human muscarinic M5 receptor; P08912; CHO-K1 hM5, Fluo-8 calcium, ACh EC20 PAM; 0% = ACh EC20, 100% = ACh EC100; activation, % at 3 µM; 0.3% of 360,000 active; AID 624038;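 active means activation above the run cutoff, the mean activation of all test compounds plus 3 SD, cut at about 18% in these data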
#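 System – CHO-K1 hM5 cells · Compound – 3 µM, single dose · Incubation – compound preincubation 140 s before EC20 acetylcholine addition · Technique – Fluo-8 calcium fluorescence · Measure – Max/basal fluorescence ratio as % of EC20–EC100 ACh window · Benchmarks – low control EC20 acetylcholine (0%), high control EC100 acetylcholine (100%) · Replication – singlicate, one well per test compound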
# CHO-K1 Ca antag: M1 antagonist counterscreen hit in parental CHO-K1 cells; ATP-induced calcium, Fluo-8 fluorescence; inhibition, % at 3 µM; 0.6% of 360,000 active;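 active means inhibition above a per-plate cutoff, the plate's mean sample inhibition plus 3 SD, cut at about 24% in these data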;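 further: 0% = DMSO plus EC80 ATP and 100% = DMSO alone without ATP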
# * hit, by the source's call; . = no result given. Compounds with a hit are over-represented: about 1.7% of the library has one in this group of screens.
SMILES,M5 antag,CHO-K1 Ca ag,M1 PAM parental,M5 ag,M5 PAM,CHO-K1 Ca antag
Cc1cc([N+](=O)[O-])nn1CC(=O)N1N=C(C(F)F)CC1(O)C(F)F (stereo unspecified),7,1,20,-1,1,-8
O=C(/C=C/Nc1cccc(O)c1)c1ccccc1,2,2,20,2,0,-7
Cc1[nH]c2ccccc2c1C(=O)CN1C(=O)NC2(CC(C)CC(C)(C)C2)C1=O (stereo unspecified),11,35*,11,9,-12,8
Cc1ccc(/C=C2/C(=O)N(c3ccccc3)C(=S)N2C)o1,1,0,-16,-1,-2,25*
COc1cccc(C(=O)N(CN2CCCC2=O)c2ccccc2OC)c1,-4,0,-8,0,0,28*
COc1cc(C(=O)Sc2ccc(Cl)cc2)cc(OC)c1OC,-2,0,15,-6,6,-4
O=C(CN1CCN(S(=O)(=O)c2ccccc2[N+](=O)[O-])CC1)Nc1ccc(N2CCOCC2)cc1,6,4,17,4,1,-14
O=C(CCCCCn1c(=S)[nH]c2ccc(Br)cc2c1=O)NCC1CCCO1 (stereo unspecified),3,0,0,2,-4,7
O=C1C=C(N2CCOCC2)c2ccccc2C1=O,5,1,15,2,4,-2
O=C(Nc1ccc(Cl)c(C(F)(F)F)c1)[C@@H]1CC=C[C@@H]2CCN(C3CCCCC3)C(=O)[C@@H]21,-9,0,9,1,14,-19
C(C#CCCCCCCCCC[n+]1ccccc1)#CCCCCCCCCC[n+]1ccccc1,99*,1,15,-12,-38,-6
CN(C)c1ccc(/C=C/C(=O)c2ccccc2)cc1[N+](=O)[O-],-3,0,-13,-2,-6,11
COc1ccccc1-c1cc(-c2ccc(C)cc2)nc(SCc2nnc(-c3ccccc3)o2)c1C#N,1,0,6,0,1,3
Cc1ccc(NC(=O)C(C)Oc2ccccc2)cc1S(=O)(=O)N1CCCCCC1 (stereo unspecified),6,0,3,-5,-2,-7
CCOc1cc(C(=O)NC(CC(=O)O)c2ccc(OC3CCCC3)cc2)cc(OCC)c1OCC (stereo unspecified),-1,3,2,1,1,32*
COC(=O)c1cnc(SCc2ccc([N+](=O)[O-])cc2)n1C,1,0,-5,-18,0,-3
COc1ccc(NC(=O)CSCC(=O)N(C)Cc2cccc(OC)c2OC)cc1,3,0,-33,2,-3,26*
N#Cc1c(-c2ccccc2)c(-c2ccccc2)n(Cc2ccco2)c1NC(=O)c1cccs1,0,0,-5,0,29*,6
C=CCNC(=S)Nc1ccc(Cl)cc1,6,1,-12,-1,5,11
CCOc1ccc(NC(=O)Nc2nc(SCC)ns2)cc1,33*,11,-5,8,-25,15
COc1ccc(N2CCN(C(=O)c3ccc(C)c(Cl)c3)CC2)cc1,-1,0,-3,-1,-4,29*
Cc1[nH]c2ccccc2c1/C=N/NC(=O)c1cc(-c2ccncc2)nc2ccccc12,24,4,-2,1,31*,1
Cc1cnc(NC(=O)COc2ccccc2)s1,-12,0,-9,1,8,25*
COc1cc([N+](=O)[O-])ccc1N=Nc1c(N)[nH]n(-c2ccccc2)c1=O,3,17*,22,-2,-1,1
Cc1nc(-c2coc3cc(O)c(C)cc3c2=O)cs1,4,1,16,2,-3,0
SMILES,M5 antag,CHO-K1 Ca ag,M1 PAM parental,M5 ag,M5 PAM,CHO-K1 Ca antag
CCOc1ccc2nc(NS(=O)(=O)c3ccc4c(c3)n(C)c(=O)n4C)sc2c1,-3,0,9,-10,-3,26*
CCCc1cc(=O)oc2c(CN3CCCC3)c(O)c(Cl)cc12,-1,0,-9,-1,-3,29*
CCN(CC)CCN1C(=O)C(=O)/C(=C(/O)c2cnn(-c3ccccc3)c2C)C1c1cccnc1 (stereo unspecified),11,0,8,-5,-8,0
COc1cc(/C=C2/SC(=S)N(CC3CCCO3)C2=O)ccc1O (stereo unspecified),18,18*,5,23,-8,15
O=C(Nc1ccccc1N1CCN(c2ccc(F)cc2)CC1)C12CC3CC(CC(C3)C1)C2,1,0,10,-4,20*,-15
CC(NS(=O)(=O)c1cccc(C(=O)N(C)Cc2ccc(N3CCOCC3)cc2)c1)c1ccccc1 (stereo unspecified),-2,3,-6,-1,3,-23
COc1ccccc1N1C(=O)c2cccc3c(N(C)CCO)ccc(c23)C1=O,8,13,7,24*,-3,-1
c1ccc(CNc2ncnc3c2cnn3Cc2ccccc2)cc1,8,10,-15,28*,-10,-20
C#CC[N+](C)(C)CCCCCCCCCCCC,21,24*,29,-8,-19,-7
O=C(CN1C(=O)CC(c2ccco2)Sc2ccccc21)NCC1CCCO1 (stereo unspecified),2,1,11,1,-2,-18
CN(C)c1oc(-c2ccc(OCc3ccc(Cl)cc3)cc2)nc1C#N,4,1,24,-3,-3,-14
CCn1c(Cc2ccccc2)n[nH]c1=S,-5,1,20,-10,7,-23
O=C(Nc1ccccc1)c1ccccc1OCc1ccc(F)cc1,13,3,-5,-1,-7,9
CCCCCCN1C=CC(=C/C=C(\C#N)C(=O)OCC)C=C1,34*,73*,-16,51*,-22,43*
CCC(O)(C#CCN1CCCCC1)CC,6,1,22,-8,-4,-8
Cc1ccc(NS(=O)(=O)c2ccc(C(=O)N3CC(C)CC(C)C3)cc2)cc1 (stereo unspecified),31*,53*,-6,56*,-15,36*
COc1ccc(-c2nc(N3CCCCCC3)sc2C(=O)c2ccccc2)cc1,5,4,4,-3,-8,52*
CCN(CC)CCNC(=O)c1ccc(NC(=O)c2cccc(S(=O)(=O)N3c4ccccc4CC3C)c2)cc1 (stereo unspecified),98*,0,-26,-8,-15,13
O=C(NNc1c2ccccc2nc2ccccc12)c1ccccc1O,34*,11,7,-2,-16,-2
COc1ccc(OCc2nnc(SCC(=O)NNC(=O)c3ccc(C)cc3)n2C)cc1,0,0,3,-2,0,-5
COc1cccc(/C=C2\SC(=S)N(CCCC(=O)N3CCCCC3CCO)C2=O)c1 (stereo unspecified),19,15*,9,3,-9,-1
CC(=O)c1c(C)[nH]c(C(=O)COC(=O)C2(C)CC2(Cl)Cl)c1C (stereo unspecified),14,20*,2,7,-28,-7

# Screening data from PubChem BioAssay.
